The values below come from article PMC2911665 (The Journal of Cell Biology, 2010).

For orientation: Kd means a measure of binding affinity in units of concentration.

First the molecules themselves.
B1: Par-4: prostate apoptosis response protein 4, SPSB binding partner containing ELNNNL (human) (protein, UniProt Q96IZ0 1-340, looked up)
PRKC apoptosis WT1 regulator …: MATGGYRTSSGLGGSTTDFLEEWKAKREKMRAKQNPPGPAPPGGGSSDAAGKPPAGALGTPAAAAANELNNNLPGGAPAAPAVPGPGGVNCAVGSAMLTRAAPGPRRSEDEPPAASASAAPPPQRDEEEPDGVPEKGKSSGPSARKGKGQIEKRKLREKRRSTGVVNIPAAECLDEYEDDEAGQKERKREDAITQQNTIQNEAVNLLDPGSSYLLQEPPRTVSGRYKSTTSVSEEDVSSRYSRTDRSGFPRYNRDANVSGTLVSSSTLEKKIEDLEKEVVRERQENLRLVRLMQDKEEMIGKLKEEIDLLNRDLDDIEDENEQLKQENKTLLKVVGQLTR

Where a chain is given by its changes, count along the chain named. Where a SMILES comes first, the peptide text is derived from it. The star is where a group is joined. Cbz = O=C(OCc1ccccc1)*

The first test addresses SPSB1.
Assay: not given
The following applies: SPSB1 binding to Par-4; ref Woo et al., 2006; cited from earlier work.
On to B1, for which the Kd is 146 nM.

The test system of a further test is iNOS degradation in Spsb2T/+ BMDMs. As to the kind of experiment: iNOS degradation in Spsb2T/+ BMDMs after LPS/IFN-γ stimulation and wash. In kind it is cell-based, mouse. Conditions: 10 µM MG-132 in fresh medium after wash. In outline:
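Bone marrow macrophages (>95% CD11b+ after 6 d culture) from littermate controls, SPSB2-transgenic or SOCS-box-deleted transgenic mice, stimulated overnight with LPS/IFN-γ or left unstimulated. Washed, refed with medium ±10 µM MG-132 (proteasome inhibitor), lysed at set times after wash. Lysates run on SDS-PAGE, blotted with anti-iNOS, peroxidase secondary and ECL. Membranes stripped (0.1 M Gly, pH 2.9) and reprobed for tubulin as loading control.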
On to `CC(C)C[C@@H](C=O)NC(=O)[C@H](CC(C)C)NC(=O)[C@H](CC(C)C)NC(=O)OCc1ccccc1` [MG-132] (Cbz-Leu-Leu-Leu-aldehyde), for which the “effect on enhanced iNOS degradation” value was “abrogated”.

A further test deals with SPSB2.
Assay: not given
Conditions: SPSB2 binding to Par-4; ref Woo et al., 2006; cited from earlier work.
Regarding B1, the Kd was 4700 nM.

Another test concerns the target T1, SPSB2 SPRY domain (residues 12–224) (mouse, UniProt O88838 12-224).
T1 sequence (looked up): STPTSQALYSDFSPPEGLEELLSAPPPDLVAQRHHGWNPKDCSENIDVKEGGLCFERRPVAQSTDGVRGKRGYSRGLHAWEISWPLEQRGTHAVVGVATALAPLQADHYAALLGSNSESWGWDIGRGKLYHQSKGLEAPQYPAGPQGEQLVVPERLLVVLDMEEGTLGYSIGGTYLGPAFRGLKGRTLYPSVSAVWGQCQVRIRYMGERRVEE
As to the kind of experiment: ITC.
Conditions: not given
In turn, Ac-KEEKDINNNVKKT-NH2 [iNOS N-terminal peptide, wild type (Ac-KEEKDINNNVKKT-NH2)] gave a Kd of 13.3 ± 3 nM.
On to Ac-KEEKDIQNNVKKT-NH2 [iNOS N-terminal peptide H (Ac-KEEKDIQNNVKKT-NH2)], for which binding was put at a Kd of 40500 nM.
Still for that read-out and setting: the result for Ac-KEEADINNNVKKT-NH2 [iNOS N-terminal peptide C (Ac-KEEADINNNVKKT-NH2)] reads 127 ± 23 nM; that for Ac-KEEKDINNNVKAT-NH2 [iNOS N-terminal peptide M (Ac-KEEKDINNNVKAT-NH2)], 29.8 ± 12.2 nM.
The same measure, in the same setting: the result for Ac-KEEKDIANNVKKT-NH2 [iNOS N-terminal peptide G (Ac-KEEKDIANNVKKT-NH2)] reads 17200 nM; that for Ac-KEAADINNNVKKT-NH2 [iNOS N-terminal peptide D (Ac-KEAADINNNVKKT-NH2)], 65.4 ± 7.4 nM; that for Ac-KEAKDINNNVKKT-NH2 [iNOS N-terminal peptide B (Ac-KEAKDINNNVKKT-NH2)], 14 ± 3 nM.
In turn, Ac-KEEKDINANVKKT-NH2 [iNOS N-terminal peptide I (Ac-KEEKDINANVKKT-NH2)] showed a Kd of 826 ± 20 nM.
The same measure, in the same setting: next, Ac-KEEADINNNAKAT-NH2 [iNOS N-terminal peptide O (Ac-KEEADINNNAKAT-NH2)]: 311 ± 37 nM; Ac-KEEKAINNNVKKT-NH2 [iNOS N-terminal peptide E (Ac-KEEKAINNNVKKT-NH2)]: 21600 ± 750 nM.
Molecule Ac-KEEKDANNNVKKT-NH2 [iNOS N-terminal peptide F (Ac-KEEKDANNNVKKT-NH2)] displayed a Kd of 23.5 ± 9.9 nM.
The same measure, in the same setting: next, Ac-KEEKDINNNAKAT-NH2 [iNOS N-terminal peptide N (Ac-KEEKDINNNAKAT-NH2)]: 180 ± 39 nM; Ac-KEEKDINNNAKKT-NH2 [iNOS N-terminal peptide L (Ac-KEEKDINNNAKKT-NH2)]: 56.8 ± 11.2 nM.

The target in the next test is T2, Y120A-SPSB2 (12–224) (mouse, UniProt O88838 12-224, Y120A).
T2 sequence (looked up): T1 sequence (looked up) with Y109A
Briefly: ITC.
Conditions: not given
For Ac-KEEKDINNNVKKT-NH2 [iNOS N-terminal peptide, wild type (Ac-KEEKDINNNVKKT-NH2)], the “fold reduction of affinity against wild-type SPSB2 (12–224)” value is ~5000 fold.
